Bridge positions count the residues as written; N and C are the ends. Square brackets hold non-standard residues; d marks the D form. Peptide text beside a SMILES is read from it. NMeA = CN[C@@H](C)C(=O)O; Dab = NCC[C@H](N)C(=O)O; βAla = NCCC(=O)O
Assays:
[1] = target: T1, IgG receptor FcRn large subunit p51 (Homo sapiens, UniProt P55899); test: Binding affinity to human FcRn at pH 6 by surface plasmon resonance assay
Procedure, shortened: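 Soluble human FcRn coupled to the dextran surface of a CM5 chip; peptide dilutions flowed over the chip. The equilibrium response at each dilution was plotted against concentration and fitted to a steady-state affinity model to give Kd.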

[2] = target: T1, IgG receptor FcRn large subunit p51; test: Inhibition of human IgG binding to soluble human FcRn by ELISA
Procedure, shortened: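 Biotinylated soluble human FcRn immobilized on neutravidin plates, incubated with hIgG (3 nM, constant) and peptide at varying concentrations for 2 h at 37 °C. After washing, bound hIgG detected with peroxidase-conjugated hIgG-specific Fab fragments.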

[3] = target: T1, IgG receptor FcRn large subunit p51; test: Binding affinity to human FcRn at pH 7.4 by surface plasmon resonance assay
Procedure, shortened: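 Soluble human FcRn coupled to the dextran surface of a CM5 chip; peptide dilutions flowed over the chip. Equilibrium response at each dilution plotted against concentration, and Kd fitted with a steady-state affinity model.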

T1 sequence (P55899 whole entry): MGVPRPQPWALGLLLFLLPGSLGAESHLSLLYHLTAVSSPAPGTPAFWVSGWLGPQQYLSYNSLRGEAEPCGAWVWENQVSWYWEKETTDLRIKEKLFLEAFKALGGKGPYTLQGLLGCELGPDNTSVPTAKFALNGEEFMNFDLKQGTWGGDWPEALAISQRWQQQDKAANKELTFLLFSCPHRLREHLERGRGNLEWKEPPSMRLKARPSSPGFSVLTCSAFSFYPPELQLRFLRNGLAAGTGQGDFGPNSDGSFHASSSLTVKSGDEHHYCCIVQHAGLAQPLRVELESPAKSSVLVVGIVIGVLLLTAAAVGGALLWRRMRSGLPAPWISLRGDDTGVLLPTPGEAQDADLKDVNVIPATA

| Compound | Kd [1] | IC50 [2] | Kd [3] |
| --- | --- | --- | --- |
| CC(C)C[C@@H](C(=O)N[C@@H](Cc1ccc(O)cc1)C(=O)N1CCC[C@H]1C(=O)N[C@@H](CS)C(=O)O)N(C)C(=O)CN(C)C(=O)CNC(=O)[C@H](Cc1ccccc1)NC(=O)[C@H](Cc1cnc[nH]1)NC(=O)CNC(=O)[C@@H](NC(=O)[C@@H](NC(=O)[C@H](Cc1ccccc1)NC(=O)[C@@H](N)CCCNC(=N)N)C(C)(C)S)[C@@H](C)O | 0.031 µM | 0.57 µM |  |
| CC(C)C[C@@H](C(=O)N[C@@H](Cc1ccc(O)cc1)C(=O)N1CCC[C@H]1C(=O)N[C@@H](CS)C(=O)O)N(C)C(=O)CN(C)C(=O)CNC(=O)[C@H](Cc1ccccc1)NC(=O)[C@H](CCCNC(=N)N)NC(=O)CNC(=O)[C@@H](NC(=O)[C@@H](NC(=O)[C@H](Cc1ccccc1)NC(=O)[C@@H](N)CCCNC(=N)N)C(C)(C)S)[C@@H](C)O | 0.5 µM | 5.5 µM | 0.5 µM |
| CC(C)C[C@H](NC(=O)CN1CC[C@@H](NC(=O)[C@H](Cc2ccccc2)NC(=O)[C@H](Cc2cnc[nH]2)NC(=O)CNC(=O)[C@@H](NC(=O)[C@@H](NC(=O)[C@H](Cc2ccccc2)NC(=O)[C@@H](N)CCCN=C(N)N)C(C)(C)S)[C@@H](C)O)C1=O)C(=O)N[C@@H](Cc1ccc(O)cc1)C(=O)N1CCC[C@H]1C(=O)N[C@@H](CS)C(=O)O | 0.28 µM | 2.3 µM |  |
| CC(C)C[C@H](NC(=O)CNC(=O)CNC(=O)[C@H](Cc1ccccc1)NC(=O)[C@H](Cc1cnc[nH]1)NC(=O)CNC(=O)[C@@H](NC(=O)[C@H](CS)NC(=O)[C@H](C)NC(=O)[C@H](CCCN=C(N)N)NC(=O)[C@@H](N)CCC(N)=O)[C@@H](C)O)C(=O)N[C@@H](Cc1ccc(O)cc1)C(=O)N1CCC[C@H]1C(=O)N[C@@H](CS)C(=O)N[C@@H](CC(N)=O)C(=O)NCC(=O)N1CCC[C@H]1C(=O)O (H-QRACTGHFGGLYPCNGP-OH) | 28 µM | 95 µM |  |
| CC(C)C[C@H](NC(=O)CNC(=O)CNC(=O)[C@H](C)NC(=O)[C@H](Cc1cnc[nH]1)NC(=O)CNC(=O)[C@@H](NC(=O)[C@H](CS)NC(=O)[C@H](Cc1ccccc1)NC(=O)[C@H](CCCNC(=N)N)NC(=O)[C@@H](N)CCC(N)=O)[C@@H](C)O)C(=O)N[C@@H](Cc1ccc(O)cc1)C(=O)N1CCC[C@H]1C(=O)N[C@@H](CS)C(=O)N[C@@H](CC(N)=O)C(=O)NCC(=O)N1CCC[C@H]1C(=O)O (H-QRFCTGHAGGLYPCNGP-OH) | > 250 µM | > 125 µM |  |
| C[C@H](NC(=O)CNC(=O)CNC(=O)[C@H](Cc1ccccc1)NC(=O)[C@H](Cc1cnc[nH]1)NC(=O)CNC(=O)[C@@H](NC(=O)[C@H](CS)NC(=O)[C@H](Cc1ccccc1)NC(=O)[C@H](CCCN=C(N)N)NC(=O)[C@@H](N)CCC(N)=O)[C@@H](C)O)C(=O)N[C@@H](Cc1ccc(O)cc1)C(=O)N1CCC[C@H]1C(=O)N[C@@H](CS)C(=O)N[C@@H](CC(N)=O)C(=O)NCC(=O)N1CCC[C@H]1C(=O)O (H-QRFCTGHFGGAYPCNGP-OH) | 26 µM | 107 µM |  |
| CC(C)C[C@H](NC(=O)CNC(=O)CNC(=O)[C@H](Cc1ccccc1)NC(=O)[C@H](Cc1cnc[nH]1)NC(=O)CNC(=O)[C@@H](NC(=O)[C@H](CS)NC(=O)[C@H](Cc1ccccc1)NC(=O)[C@H](CCCNC(=N)N)NC(=O)[C@@H](N)CCC(N)=O)[C@@H](C)O)C(=O)N[C@@H](C)C(=O)N1CCC[C@H]1C(=O)N[C@@H](CS)C(=O)N[C@@H](CC(N)=O)C(=O)NCC(=O)N1CCC[C@H]1C(=O)O (H-QRFCTGHFGGLAPCNGP-OH) | > 250 µM | > 125 µM |  |
| CC(C)C[C@H](NC(=O)CNC(=O)CNC(=O)[C@H](Cc1ccccc1)NC(=O)[C@H](Cc1cnc[nH]1)NC(=O)CCNC(=O)[C@@H](NC(=O)[C@H](CS)NC(=O)[C@H](Cc1ccccc1)NC(=O)[C@H](CCCNC(=N)N)NC(=O)[C@@H](N)CCC(N)=O)[C@@H](C)O)C(=O)N[C@@H](Cc1ccc(O)cc1)C(=O)N1CCC[C@H]1C(=O)N[C@@H](CS)C(=O)N[C@@H](CC(N)=O)C(=O)NCC(=O)N1CCC[C@H]1C(=O)O (H-QRFCT[βAla]HFGGLYPCNGP-OH) | > 250 µM | > 125 µM |  |
| H-TGHFGGLYP-OH | > 250 µM | > 250 µM |  |

More lines, now with the values ahead:

| Kd [1] | IC50 [2] | Kd [3] | Compound |
| --- | --- | --- | --- |
| 0.064 µM |  | 0.26 µM | CC(C)C[C@@H](C(=O)N[C@@H](Cc1ccc(O)cc1)C(=O)N1CCC[C@H]1C(=O)N[C@@H](CS)C(=O)O)N(C)C(=O)CN(C)C(=O)CNC(=O)[C@H](Cc1ccccc1)NC(=O)[C@H](Cc1cccnc1)NC(=O)CNC(=O)[C@@H](NC(=O)[C@@H](NC(=O)[C@H](Cc1ccccc1)NC(=O)[C@@H](N)CCCNC(=N)N)C(C)(C)S)[C@@H](C)O |
| 0.074 µM |  | 0.073 µM | CC(C)C[C@@H](C(=O)N[C@@H](Cc1ccc(O)cc1)C(=O)N1CCC[C@H]1C(=O)N[C@@H](CS)C(=O)O)N(C)C(=O)CN(C)C(=O)CNC(=O)[C@H](Cc1ccccc1)NC(=O)[C@H](Cc1ccc(N=C(N)N)cc1)NC(=O)CNC(=O)[C@@H](NC(=O)[C@@H](NC(=O)[C@H](Cc1ccccc1)NC(=O)[C@@H](N)CCCN=C(N)N)C(C)(C)S)[C@@H](C)O |
|  | 4.6 µM | 1.1 µM | CC(C)C[C@@H](C(=O)N[C@@H](Cc1ccc(O)cc1)C(=O)N1CCC[C@H]1C(=O)N[C@@H](CS)C(=O)O)N(C)C(=O)CN(C)C(=O)CNC(=O)[C@H](Cc1ccccc1)NC(=O)[C@H](Cc1ccc(N)cc1)NC(=O)CNC(=O)[C@@H](NC(=O)[C@@H](NC(=O)[C@H](Cc1ccccc1)NC(=O)[C@@H](N)CCCNC(=N)N)C(C)(C)S)[C@@H](C)O |
| 5.7 µM | 36 µM | 45 µM | CC(C)C[C@@H]1NC(=O)CNC(=O)CNC(=O)[C@H](Cc2ccccc2)NC(=O)[C@H](Cc2cnc[nH]2)NC(=O)CNC(=O)[C@H]([C@@H](C)O)NC(=O)[C@@H](NC(=O)[C@H](Cc2ccccc2)NC(=O)[C@H](CCCN=C(N)N)NC(=O)[C@@H](N)CCC(N)=O)CSSC[C@@H](C(=O)N[C@@H](CC(N)=O)C(=O)NCC(=O)N2CCC[C@H]2C(=O)O)NC(=O)[C@@H]2CCCN2C(=O)[C@H](Cc2ccc(O)cc2)NC1=O |
| 1.3 µM | 40 µM | 1.1 µM | CC(C)C[C@@H](C(=O)N[C@@H](Cc1ccc(O)cc1)C(=O)N1CCC[C@H]1C(=O)N[C@@H](CS)C(=O)O)N(C)C(=O)CN(C)C(=O)CNC(=O)[C@H](Cc1ccccc1)NC(=O)[C@H](CCCCN)NC(=O)CNC(=O)[C@@H](NC(=O)[C@@H](NC(=O)[C@H](Cc1ccccc1)NC(=O)[C@@H](N)CCCN=C(N)N)C(C)(C)S)[C@@H](C)O |
| 5.2 µM | 85 µM | 6.4 µM | CC(C)C[C@@H](C(=O)N[C@@H](Cc1ccc(O)cc1)C(=O)N1CCC[C@H]1C(=O)N[C@@H](CS)C(=O)O)N(C)C(=O)CN(C)C(=O)CNC(=O)[C@H](Cc1ccccc1)NC(=O)[C@H](CC1CCNCC1)NC(=O)CNC(=O)[C@@H](NC(=O)[C@@H](NC(=O)[C@H](Cc1ccccc1)NC(=O)[C@@H](N)CCCNC(=N)N)C(C)(C)S)[C@@H](C)O |
| 20 µM | 110 µM |  | CC(C)C[C@H](NC(=O)CNC(=O)CNC(=O)[C@H](Cc1ccccc1)NC(=O)[C@H](Cc1cnc[nH]1)NC(=O)CNC(=O)[C@@H](NC(=O)[C@@H](N)CS)[C@@H](C)O)C(=O)N[C@@H](Cc1ccc(O)cc1)C(=O)N1CCC[C@H]1C(=O)N[C@@H](CS)C(=O)O (H-CTGHFGGLYPC-OH) |
| 34 µM | 239 µM |  | CC(C)C[C@H](NC(=O)CNC(=O)CNC(=O)[C@H](Cc1ccccc1)NC(=O)[C@H](Cc1cnc[nH]1)NC(=O)CNC(=O)[C@@H](NC(=O)[C@@H](N)CS)[C@@H](C)O)C(=O)N[C@@H](Cc1ccc(O)cc1)C(=O)N1CCC[C@H]1C(=O)N[C@@H](CS)C(=O)N[C@@H](CC(N)=O)C(=O)NCC(=O)N1CCC[C@H]1C(=O)O (H-CTGHFGGLYPCNGP-OH) |
| 9.4 µM | 33 µM |  | CC(C)C[C@H](NC(=O)[C@H](Cc1ccc(O)cc1)NC(=O)[C@@H]1CSSC[C@H](NC(=O)[C@H](Cc2ccccc2)NC(=O)[C@H](CO)NC(=O)[C@@H](N)CC(N)=O)C(=O)N[C@@H](CCCN=C(N)N)C(=O)NCC(=O)N[C@@H](CCCN=C(N)N)C(=O)N2CCC[C@H]2C(=O)NCC(=O)N[C@@H](Cc2cnc[nH]2)C(=O)N[C@@H](Cc2ccccc2)C(=O)NCC(=O)NCC(=O)N1)C(=O)N[C@@H](Cc1ccccc1)C(=O)O (H-NSFCRGRPGHFGGCYLF-OH; disulfide 4-14) |
| 4.9 µM | 30 µM |  | CC(C)C[C@H](NC(=O)CNC(=O)CNC(=O)[C@H](Cc1ccccc1)NC(=O)[C@H](Cc1cnc[nH]1)NC(=O)CNC(=O)[C@H](C)NC(=O)[C@H](CS)NC(=O)[C@H](Cc1ccccc1)NC(=O)[C@H](CCCN=C(N)N)NC(=O)[C@@H](N)CCC(N)=O)C(=O)N[C@@H](Cc1ccc(O)cc1)C(=O)N1CCC[C@H]1C(=O)N[C@@H](CS)C(=O)N[C@@H](CC(N)=O)C(=O)NCC(=O)N1CCC[C@H]1C(=O)O (H-QRFCAGHFGGLYPCNGP-OH) |
| 18 µM | 169 µM |  | CC(C)C[C@H](NC(=O)CNC(=O)CNC(=O)[C@H](Cc1ccccc1)NC(=O)[C@H](Cc1cnc[nH]1)NC(=O)CNC(=O)[C@H](C)N(C)C(=O)[C@H](CS)NC(=O)[C@H](Cc1ccccc1)NC(=O)[C@H](CCCNC(=N)N)NC(=O)[C@@H](N)CCC(N)=O)C(=O)N[C@@H](Cc1ccc(O)cc1)C(=O)N1CCC[C@H]1C(=O)N[C@@H](CS)C(=O)N[C@@H](CC(N)=O)C(=O)NCC(=O)N1CCC[C@H]1C(=O)O (H-QRFC[NMeA]GHFGGLYPCNGP-OH) |
| 4.8 µM | 81 µM |  | CC(C)C[C@H](NC(=O)CNC(=O)CNC(=O)[C@H](Cc1ccccc1)NC(=O)[C@H](Cc1cnc[nH]1)NC(=O)CNC(=O)[C@@H](NC(=O)[C@H](CCN)NC(=O)[C@H](Cc1ccccc1)NC(=O)[C@H](CCCN=C(N)N)NC(=O)[C@@H](N)CCC(N)=O)[C@@H](C)O)C(=O)N[C@@H](Cc1ccc(O)cc1)C(=O)N1CCC[C@H]1C(=O)N[C@@H](CCC(=O)O)C(=O)N[C@@H](CC(N)=O)C(=O)NCC(=O)N1CCC[C@H]1C(=O)O (H-QRF[Dab]TGHFGGLYPENGP-OH) |
| 230 µM | > 125 µM |  | H-QRFSTGHFGGLYPSNGP-OH |

Reference: ChEMBL document CHEMBL1150419, “Structure-activity relationships of a peptide inhibitor of the human FcRn:human IgG interaction” (Bioorg Med Chem, 2008)
